Assay results taken from ChEMBL document CHEMBL5321284, “Discovery of a First-in-Class Degrader for the Lipid Kinase PIKfyve” (J Med Chem, 2023).
Activity calls are given as the source filed them. The rule behind the calls is not given here.

Tests used:
[1] = target: T1, von Hippel-Lindau disease tumor suppressor/1-phosphatidylinositol 3-phosphate 5-kinase (Homo sapiens) (UniProt Q9Y2I7+P40337); experiment: PROTAC activity at VHL/PIKfyve in human VCaP cells assessed as induction of PIKfyve degradation at 0.1 uM incubated for 24 hrs by immunoblot analysis; assay type: cell-based
How it was run: (§1)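 VCaP cells treated 24 h at 0.1 or 1.0 µM; percent PIKfyve degradation determined by immunoblotting.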

[2] = target: T1, von Hippel-Lindau disease tumor suppressor/1-phosphatidylinositol 3-phosphate 5-kinase (Homo sapiens); experiment: PROTAC activity at VHL/PIKfyve in human VCaP cells assessed as induction of PIKfyve degradation at 1 uM incubated for 24 hrs by immunoblot analysis; assay type: cell-based; how it was run: as §1
VCaP [3] = experiment: Antiproliferative activity against human VCaP cells assessed as inhibition of cell proliferation incubated for 2 weeks by crystal violet staining based analysis; assay type: functional; conditions: 336 h
How it was run: (§2)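 VCaP cells exposed either 24 h then washed and chased 2 weeks in compound-free medium, or continuously for 2 weeks; long-term viability visualized by crystal violet staining; IC50 calculated for each condition.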

VCaP [4] = experiment: Inhibition of autophagy in human VCaP cells assessed as increase in LC3A/B expression at 100 to 300 nM incubated for 4 hrs followed by culturing in compound-free medium for 72 hrs by immunoblot analysis; assay type: functional, cell-based; conditions: dose 100-300 nM
How it was run: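 VCaP cells treated 4 h, compounds removed, cultured 72 h in compound-free medium; whole cell lysates immunoblotted for PIKfyve, LC3A/B and GAPDH (RIPA lysis, 4–12% Bis-Tris gels, PVDF, ECL).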

DU-145 [5] = experiment: Induction of massive cytoplasmic vacuolization in human RFP-labeled DU-145 cells at 300 nM incubated for 4 hrs; assay type: functional, cell-based
VCaP [6] = experiment: Antiproliferative activity against human VCaP cells assessed as inhibition of cell proliferation incubated for 24 hrs followed by culturing in compound-free medium for 2 weeks by crystal violet staining based analysis; assay type: functional; how it was run: as §2
DU-145 [7] = experiment: Induction of massive cytoplasmic vacuolization in human RFP-labeled DU-145 cells incubated for 24 hrs; assay type: functional, cell-based; conditions: dose 100-3000 nM
How it was run: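 RFP-labeled DU145 cells treated 24 h (300 nM shown); vacuole area per cell quantified from images.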

[8] = target: T1, von Hippel-Lindau disease tumor suppressor/1-phosphatidylinositol 3-phosphate 5-kinase (Homo sapiens); experiment: PROTAC activity at VHL/PIKfyve in human VCaP cells assessed as induction of PIKfyve degradation at 100 to 300 nM incubated for 4 hrs followed by culturing in compound-free medium for 72 hrs by immunoblot analysis; assay type: cell-based; conditions: dose 100-300 nM
VCaP [9] = experiment: Antiproliferative activity against human VCaP cells assessed as inhibition of cell proliferation incubated for 4 hrs followed by culturing in compound-free medium for 2 weeks by crystal violet staining based analysis; assay type: functional
How it was run: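 VCaP cells treated 4 h, compound removed, then cultured 2 weeks in drug-free medium; long-term viability by crystal violet staining.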

T1 sequence (P40337 whole entry partner): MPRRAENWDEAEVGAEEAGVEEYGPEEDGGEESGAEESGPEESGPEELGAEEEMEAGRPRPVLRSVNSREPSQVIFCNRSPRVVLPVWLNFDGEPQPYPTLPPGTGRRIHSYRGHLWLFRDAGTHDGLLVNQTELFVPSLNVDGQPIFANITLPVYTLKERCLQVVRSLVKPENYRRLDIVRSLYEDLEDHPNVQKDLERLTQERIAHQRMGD
T1 sequence (Q9Y2I7 2-2098 limits assumed): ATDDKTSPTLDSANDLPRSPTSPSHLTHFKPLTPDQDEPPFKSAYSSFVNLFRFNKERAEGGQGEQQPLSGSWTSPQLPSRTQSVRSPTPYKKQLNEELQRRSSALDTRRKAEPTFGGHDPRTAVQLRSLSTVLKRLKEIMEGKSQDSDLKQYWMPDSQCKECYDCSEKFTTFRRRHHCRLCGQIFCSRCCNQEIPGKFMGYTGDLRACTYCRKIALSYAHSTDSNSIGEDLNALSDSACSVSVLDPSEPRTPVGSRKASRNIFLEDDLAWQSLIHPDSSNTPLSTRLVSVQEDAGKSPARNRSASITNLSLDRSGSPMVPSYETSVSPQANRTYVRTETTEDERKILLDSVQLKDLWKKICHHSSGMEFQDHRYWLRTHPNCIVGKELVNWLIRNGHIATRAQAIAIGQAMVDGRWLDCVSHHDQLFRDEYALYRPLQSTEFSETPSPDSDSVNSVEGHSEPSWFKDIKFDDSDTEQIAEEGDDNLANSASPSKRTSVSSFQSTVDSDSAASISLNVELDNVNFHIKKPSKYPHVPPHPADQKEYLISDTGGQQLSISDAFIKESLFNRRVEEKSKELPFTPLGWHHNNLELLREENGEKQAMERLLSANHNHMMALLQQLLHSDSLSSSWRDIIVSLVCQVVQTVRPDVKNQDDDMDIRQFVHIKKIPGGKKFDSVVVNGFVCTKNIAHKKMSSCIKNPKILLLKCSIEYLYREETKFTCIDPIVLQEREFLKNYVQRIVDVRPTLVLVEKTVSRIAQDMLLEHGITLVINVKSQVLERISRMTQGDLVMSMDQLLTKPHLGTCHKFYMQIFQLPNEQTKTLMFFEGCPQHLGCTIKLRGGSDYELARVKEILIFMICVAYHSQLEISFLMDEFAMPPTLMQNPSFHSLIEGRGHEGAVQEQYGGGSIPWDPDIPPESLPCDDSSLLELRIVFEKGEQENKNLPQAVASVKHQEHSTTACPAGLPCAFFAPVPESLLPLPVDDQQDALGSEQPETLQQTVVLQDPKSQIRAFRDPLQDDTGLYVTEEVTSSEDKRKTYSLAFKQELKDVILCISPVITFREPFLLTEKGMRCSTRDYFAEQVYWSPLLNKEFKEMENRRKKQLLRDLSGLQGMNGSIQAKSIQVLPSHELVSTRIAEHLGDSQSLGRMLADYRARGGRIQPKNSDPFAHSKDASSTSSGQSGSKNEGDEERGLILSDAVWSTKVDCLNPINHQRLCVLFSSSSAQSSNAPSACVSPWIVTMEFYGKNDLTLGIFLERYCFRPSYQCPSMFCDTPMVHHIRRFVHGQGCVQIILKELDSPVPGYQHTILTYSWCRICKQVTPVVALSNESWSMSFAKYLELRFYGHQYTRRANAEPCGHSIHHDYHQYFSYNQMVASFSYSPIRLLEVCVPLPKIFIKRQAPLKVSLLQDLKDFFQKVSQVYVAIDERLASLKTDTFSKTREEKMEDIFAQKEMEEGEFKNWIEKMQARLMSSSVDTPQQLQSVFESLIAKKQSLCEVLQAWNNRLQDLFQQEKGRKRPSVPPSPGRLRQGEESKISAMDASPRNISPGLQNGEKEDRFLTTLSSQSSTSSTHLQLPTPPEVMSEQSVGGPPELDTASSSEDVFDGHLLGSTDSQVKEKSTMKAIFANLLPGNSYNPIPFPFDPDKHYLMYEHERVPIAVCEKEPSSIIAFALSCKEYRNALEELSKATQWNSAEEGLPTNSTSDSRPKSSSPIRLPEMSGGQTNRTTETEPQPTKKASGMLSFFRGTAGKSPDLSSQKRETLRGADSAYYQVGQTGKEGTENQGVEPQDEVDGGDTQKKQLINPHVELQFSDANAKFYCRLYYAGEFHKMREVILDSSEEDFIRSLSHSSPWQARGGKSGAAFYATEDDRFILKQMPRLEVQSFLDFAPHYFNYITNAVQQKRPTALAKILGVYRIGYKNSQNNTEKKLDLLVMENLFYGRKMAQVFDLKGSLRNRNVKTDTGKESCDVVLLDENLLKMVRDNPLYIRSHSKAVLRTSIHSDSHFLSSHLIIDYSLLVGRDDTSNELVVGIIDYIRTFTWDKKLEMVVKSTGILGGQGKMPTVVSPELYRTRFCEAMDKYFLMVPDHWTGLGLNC

Row | Structure (SMILES) | Activity [1] | Activity [2] | other results
1 | Cc1cccc(/C=N/Nc2cc(N3CCOCC3)nc(OCCc3ccccn3)n2)c1 [APILIMOD] | – | – | IC50 (VCaP [3]): 254 nM; inhibition (VCaP [4]): inactive; Activity (DU-145 [5]): Active; IC50 (VCaP [6]): 1190 nM; Activity (DU-145 [7]): Dose-Dependent Effect
2 | Cc1cccc(/C=N/Nc2cc(N3CCOCC3)nc(OCCc3ccc(NC(=O)CCCCC(=O)N[C@H](C(=O)N4C[C@H](O)C[C@H]4C(=O)N[C@@H](C)c4ccc(-c5scnc5C)cc4)C(C)(C)C)cc3)n2)c1 | 47% | 44% | –
3 | Cc1cccc(/C=N/Nc2cc(N3CCOCC3)nc(OCCc3ccc(NC(=O)CCCCCCC(=O)N[C@H](C(=O)N4C[C@H](O)C[C@H]4C(=O)NCc4ccc(-c5scnc5C)cc4)C(C)(C)C)cc3)n2)c1 | 26% | 19% | –
4 | Cc1cccc(/C=N/Nc2cc(N3CCOCC3)nc(OCCc3ccc(NC(=O)CCCC(=O)N[C@H](C(=O)N4C[C@H](O)C[C@H]4C(=O)NCc4ccc(-c5scnc5C)cc4)C(C)(C)C)cc3)n2)c1 | 0% | 0% | –
5 | Cc1cccc(/C=N/Nc2cc(N3CCOCC3)nc(OCCc3ccc(NC(=O)CCCCC(=O)N[C@H](C(=O)N4C[C@@H](O)C[C@H]4C(=O)NCc4ccc(-c5scnc5C)cc4)C(C)(C)C)cc3)n2)c1 | 0% | 0% | inhibition (VCaP [4]): inactive; Activity (DU-145 [5]): Active; Activity [8]: inactive; IC50 (VCaP [9]): > 3000 nM
6 | Cc1cccc(/C=N/Nc2cc(N3CCOCC3)nc(OCCc3ccc(NC(=O)CCCCCCCCCC(=O)N[C@H](C(=O)N4C[C@H](O)C[C@H]4C(=O)NCc4ccc(-c5scnc5C)cc4)C(C)(C)C)cc3)n2)c1 | 64% | 41% | –
7 | Cc1cccc(/C=N/Nc2cc(N3CCOCC3)nc(OCCc3ccc(NC(=O)CCCCCCCCCCC(=O)N[C@H](C(=O)N4C[C@H](O)C[C@H]4C(=O)NCc4ccc(-c5scnc5C)cc4)C(C)(C)C)cc3)n2)c1 | 48% | 3% | –
8 | Cc1cccc(/C=N/Nc2cc(N3CCOCC3)nc(OCCc3ccc(NC(=O)CCC(=O)N[C@H](C(=O)N4C[C@H](O)C[C@H]4C(=O)NCc4ccc(-c5scnc5C)cc4)C(C)(C)C)cc3)n2)c1 | 0% | 8% | –
9 | Cc1cccc(/C=N/Nc2cc(N3CCOCC3)nc(OCCc3ccc(NC(=O)CCCCCCCCC(=O)N[C@H](C(=O)N4C[C@H](O)C[C@H]4C(=O)NCc4ccc(-c5scnc5C)cc4)C(C)(C)C)cc3)n2)c1 | 81% | 45% | –
10 | Cc1cccc(/C=N/Nc2cc(N3CCOCC3)nc(OCCc3ccc(NC(=O)CC(=O)N[C@H](C(=O)N4C[C@H](O)C[C@H]4C(=O)NCc4ccc(-c5scnc5C)cc4)C(C)(C)C)cc3)n2)c1 | 0% | 0% | –
11 | Cc1cccc(/C=N/Nc2cc(N3CCOCC3)nc(OCCc3ccc(NC(=O)CCCCCC(=O)N[C@H](C(=O)N4C[C@H](O)C[C@H]4C(=O)NCc4ccc(-c5scnc5C)cc4)C(C)(C)C)cc3)n2)c1 | 90% | 75% | –

Second part, led by results:

Row | Activity [1] | Activity [2] | Structure (SMILES) | other results
12 | 72% | 32% | Cc1cccc(/C=N/Nc2cc(N3CCOCC3)nc(OCCNC(=O)CCCCCCCCCC(=O)N[C@H](C(=O)N3C[C@H](O)C[C@H]3C(=O)NCc3ccc(-c4scnc4C)cc3)C(C)(C)C)n2)c1 | –
13 | 0% | 10% | Cc1cccc(/C=N/Nc2cc(N3CCOCC3)nc(OCCNC(=O)CCCCC(=O)N[C@H](C(=O)N3C[C@H](O)C[C@H]3C(=O)NCc3ccc(-c4scnc4C)cc3)C(C)(C)C)n2)c1 | –
14 | 0% | 0% | Cc1cccc(/C=N/Nc2cc(N3CCOCC3)nc(OCCNC(=O)CCC(=O)N[C@H](C(=O)N3C[C@H](O)C[C@H]3C(=O)NCc3ccc(-c4scnc4C)cc3)C(C)(C)C)n2)c1 | –
15 | 3% | 0% | Cc1cccc(/C=N/Nc2cc(N3CCOCC3)nc(OCCNC(=O)CCCCCC(=O)N[C@H](C(=O)N3C[C@H](O)C[C@H]3C(=O)NCc3ccc(-c4scnc4C)cc3)C(C)(C)C)n2)c1 | –
16 | 0% | 0% | Cc1cccc(/C=N/Nc2cc(N3CCOCC3)nc(OCCNC(=O)CC(=O)N[C@H](C(=O)N3C[C@H](O)C[C@H]3C(=O)NCc3ccc(-c4scnc4C)cc3)C(C)(C)C)n2)c1 | –
17 | 67% | 21% | Cc1cccc(/C=N/Nc2cc(N3CCOCC3)nc(OCCNC(=O)CCCCCCCCCCC(=O)N[C@H](C(=O)N3C[C@H](O)C[C@H]3C(=O)NCc3ccc(-c4scnc4C)cc3)C(C)(C)C)n2)c1 | –
18 | 0% | 0% | Cc1cccc(/C=N/Nc2cc(N3CCOCC3)nc(OCCNC(=O)CCCC(=O)N[C@H](C(=O)N3C[C@H](O)C[C@H]3C(=O)NCc3ccc(-c4scnc4C)cc3)C(C)(C)C)n2)c1 | –
19 | 0% | 51% | Cc1cccc(/C=N/Nc2cc(N3CCOCC3)nc(OCCNC(=O)CCCCCCC(=O)N[C@H](C(=O)N3C[C@H](O)C[C@H]3C(=O)NCc3ccc(-c4scnc4C)cc3)C(C)(C)C)n2)c1 | –
20 | 84% | 92% | Cc1cccc(/C=N/Nc2cc(N3CCOCC3)nc(OCCc3ccc(NC(=O)CCCCCCCC(=O)N[C@H](C(=O)N4C[C@H](O)C[C@H]4C(=O)NCc4ccc(-c5scnc5C)cc4)C(C)(C)C)cc3)n2)c1 | –
21 | 32% | 31% | Cc1cccc(/C=N/Nc2cc(N3CCOCC3)nc(OCCNC(=O)CCCCCCCCC(=O)N[C@H](C(=O)N3C[C@H](O)C[C@H]3C(=O)NCc3ccc(-c4scnc4C)cc3)C(C)(C)C)n2)c1 | –
22 | 30% | 17% | Cc1cccc(/C=N/Nc2cc(N3CCOCC3)nc(OCCNC(=O)CCCCCCCC(=O)N[C@H](C(=O)N3C[C@H](O)C[C@H]3C(=O)NCc3ccc(-c4scnc4C)cc3)C(C)(C)C)n2)c1 | –
